Assays:
Type in all cases: functional
[1] = Antiproliferative activity against multidrug-resistant P-gp expressing human KBVIN cells by sulforhodamine B assay
Method in brief: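 Vincristine-resistant KB subline kept in 100 nM vincristine, then grown 7–10 days without it before testing. RPMI 1640 with 10% FBS, 37 °C, 5% CO2. 3–5 × 10³ cells/well exposed 72 h to a concentration series, paclitaxel as assay control. SRB staining after TCA fixation, A515 read. GI50 is the 50% absorbance reduction versus untreated cells; three or more experiments.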

[2] = system: A549; assay: Antiproliferative activity against human A549 cells by sulforhodamine B assay
Method in brief: (§1)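 Cells in RPMI 1640 (25 mM HEPES, 2 mM L-glutamine, 10% heat-inactivated FBS, antibiotics) at 37 °C, 5% CO2. Seeded at 3–5 × 10³/well with graded concentrations, paclitaxel as assay control, for 72 h. TCA-fixed, stained with 0.04% SRB, dye dissolved in 10 mM Tris, A515 read. GI50 is the concentration halving absorbance versus untreated cells; three or more experiments.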

[3] = system: DU-145; assay: Antiproliferative activity against human DU145 cells by sulforhodamine B assay; method in brief: as §1
[4] = Selectivity ratio of GI50 for human KB cells to GI50 for multidrug-resistant P-gp expressing human KBVIN cells
Method in brief: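 Ratio of GI50 in parental KB to GI50 in P-gp-overexpressing KB-VIN. […] KB-VIN cells were grown 7–10 days without vincristine before the assay.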

[5] = system: KB; assay: Antiproliferative activity against human KB cells by sulforhodamine B assay; method in brief: as §1

Compound	GI50 [1] [µM]	GI50 [2] [µM]	GI50 [3] [µM]	RatioGI50 [4]	GI50 [5] [µM]
CCN1C(=O)[C@]2(COC(=O)c3ccccc3N)CC[C@H](OC)[C@]34C1[C@@](O)([C@@H](OC)[C@H]23)[C@@]1(O)C[C@H](OC)[C@H]2C[C@@H]4[C@@H]1[C@H]2OC	> 20	> 20	> 20	>20	> 20
C=C1[C@H]2C[C@@]3([C@@H]1OC(C)=O)[C@@H](C[C@@H]2OC(C)=O)[C@@]12C4[C@@H]3C[C@@H]1[C@@](C)(CC[C@@H]2O)CN4CC	> 20	> 20	> 20	>20	> 20
C=C1[C@H]2C[C@@H]3C4N5C[C@]6(C)CCC[C@@]47[C@@H]6[C@@]5(O)C[C@]3([C@@H]1OC(=O)CC)[C@H]7[C@H]2OC(=O)CC	> 20	> 20	> 20	>20	> 20
COC[C@]12CN(C)C3[C@@H]4[C@H](OC)[C@H]1[C@@]3([C@@H](OC)C[C@H]2OC(C)=O)[C@@H]1C[C@@]2(O)[C@H](OC(=O)c3ccccc3)[C@@H]1[C@]4(OC(C)=O)[C@@H](O)[C@@H]2OC	> 20	> 20	> 20	>20	> 20
C=C1[C@H]2C[C@@H]3C4N5C[C@]6(C)CCC[C@@]47[C@@H]6[C@@H]5C[C@]3([C@@H]1O)[C@H]7[C@H]2OC(=O)c1ccc(OC(F)(F)F)cc1	10	10	10	10	10
CC(=O)O[C@H]1C(=O)[C@@]2(C)[C@H]([C@H](OC(=O)c3ccccc3)[C@]3(O)C[C@H](OC(=O)[C@H](O)[C@@H](NC(=O)c4ccccc4)c4ccccc4)C(C)=C1C3(C)C)[C@]1(OC(C)=O)CO[C@@H]1C[C@@H]2O [PACLITAXEL]	0.95	0.0071	0.0057	0.0067	0.0064
C=C1[C@H]2C[C@@H]3C4N5C[C@]6(C)CCC[C@@]47[C@@H]6[C@@]5(O)C[C@]3([C@@H]1O)[C@H]7[C@H]2OC(=O)C(C)(C)C	> 20	> 20	> 20	>20	> 20
C=C1[C@H]2C[C@H]3C4N5C[C@]6(C)CCC[C@]47[C@H]([C@H]2O)C3(C[C@]5(OC(=O)c2ccc(OC)cc2)[C@H]67)[C@@H]1O	> 20	> 20	> 20	>20	> 20
COC[C@@]12CC[C@H](OC)[C@]34C(C([C@H](OC)[C@H]13)[C@]1(OC(C)=O)[C@H]3[C@@H](OC(=O)c5ccccc5)[C@](O)(C[C@H]34)[C@@H](OC)[C@@H]1O)N(C)C2 [HYPACONITINE]	> 20	> 20	> 20	>20	> 20
C=C1[C@H]2C[C@@H]3C4N5C[C@]6(C)CCC[C@@]47[C@@H]6[C@@]5(OC(=O)c4ccc(OC)c(OC)c4)C[C@]3([C@@H]1O)[C@H]7[C@H]2OC(=O)c1ccc(OC)c(OC)c1	10	10	10	10	10
C=C1[C@H]2C[C@@]3([C@@H]1OC(C)=O)[C@@H](C[C@@H]2OC(=O)c1ccccc1)[C@@]12C4[C@@H]3C[C@@H]1[C@@](C)(CC[C@@H]2O)CN4CC	> 20	> 20	> 20	>20	> 20
C=C1[C@H]2C[C@@H]3C4N5C[C@]6(C)CCC[C@@]47[C@@H]6[C@@H]5C[C@]3([C@@H]1O)[C@H]7[C@H]2OC(=O)c1ccc(C(F)(F)F)cc1	10	10	10	10	10
C=C1[C@H]2C[C@H]3C4N(Cc5ccccc5)C[C@]5(C)CCC[C@]46[C@H]([C@H]2O)C3(CC(=O)[C@H]56)[C@@H]1O (stereo not given in full)	> 20	> 20	> 20	>20	> 20
C=C1[C@H]2C[C@@H]3C4N5C[C@]6(C)CCC[C@@]47[C@@H]6[C@@H]5C[C@]3([C@@H]1O)[C@H]7[C@H]2OC(=O)c1cccnc1	> 20	> 20	> 20	>20	> 20
C=C1[C@H]2C[C@H]3C4N5C[C@]6(C)CCC[C@]47[C@H]([C@H]2O)C3(CC5[C@H]67)[C@@H]1O [KOBUSINE]	> 20	> 20	> 20	>20	> 20
